From ChEMBL document CHEMBL1150418, “Discovery of potent furan piperazine sodium channel blockers for treatment of neuropathic pain” (Bioorg Med Chem, 2008)
Each block holds one compound with its values, some of them ahead of it.

Experiments:
[1] = target: Sodium channel protein type 10 subunit alpha (Rattus norvegicus) (UniProt Q62968); experiment: Blockade of Nav1.8 channel in rat dorsal root ganglion neurons assessed as inhibition of TTX-R current at 1 uM by whole cell patch clamp technique; type: tissue-based
Chain of Sodium channel protein type 10 subunit alpha (Rattus norvegicus) (Q62968 whole entry, looked up): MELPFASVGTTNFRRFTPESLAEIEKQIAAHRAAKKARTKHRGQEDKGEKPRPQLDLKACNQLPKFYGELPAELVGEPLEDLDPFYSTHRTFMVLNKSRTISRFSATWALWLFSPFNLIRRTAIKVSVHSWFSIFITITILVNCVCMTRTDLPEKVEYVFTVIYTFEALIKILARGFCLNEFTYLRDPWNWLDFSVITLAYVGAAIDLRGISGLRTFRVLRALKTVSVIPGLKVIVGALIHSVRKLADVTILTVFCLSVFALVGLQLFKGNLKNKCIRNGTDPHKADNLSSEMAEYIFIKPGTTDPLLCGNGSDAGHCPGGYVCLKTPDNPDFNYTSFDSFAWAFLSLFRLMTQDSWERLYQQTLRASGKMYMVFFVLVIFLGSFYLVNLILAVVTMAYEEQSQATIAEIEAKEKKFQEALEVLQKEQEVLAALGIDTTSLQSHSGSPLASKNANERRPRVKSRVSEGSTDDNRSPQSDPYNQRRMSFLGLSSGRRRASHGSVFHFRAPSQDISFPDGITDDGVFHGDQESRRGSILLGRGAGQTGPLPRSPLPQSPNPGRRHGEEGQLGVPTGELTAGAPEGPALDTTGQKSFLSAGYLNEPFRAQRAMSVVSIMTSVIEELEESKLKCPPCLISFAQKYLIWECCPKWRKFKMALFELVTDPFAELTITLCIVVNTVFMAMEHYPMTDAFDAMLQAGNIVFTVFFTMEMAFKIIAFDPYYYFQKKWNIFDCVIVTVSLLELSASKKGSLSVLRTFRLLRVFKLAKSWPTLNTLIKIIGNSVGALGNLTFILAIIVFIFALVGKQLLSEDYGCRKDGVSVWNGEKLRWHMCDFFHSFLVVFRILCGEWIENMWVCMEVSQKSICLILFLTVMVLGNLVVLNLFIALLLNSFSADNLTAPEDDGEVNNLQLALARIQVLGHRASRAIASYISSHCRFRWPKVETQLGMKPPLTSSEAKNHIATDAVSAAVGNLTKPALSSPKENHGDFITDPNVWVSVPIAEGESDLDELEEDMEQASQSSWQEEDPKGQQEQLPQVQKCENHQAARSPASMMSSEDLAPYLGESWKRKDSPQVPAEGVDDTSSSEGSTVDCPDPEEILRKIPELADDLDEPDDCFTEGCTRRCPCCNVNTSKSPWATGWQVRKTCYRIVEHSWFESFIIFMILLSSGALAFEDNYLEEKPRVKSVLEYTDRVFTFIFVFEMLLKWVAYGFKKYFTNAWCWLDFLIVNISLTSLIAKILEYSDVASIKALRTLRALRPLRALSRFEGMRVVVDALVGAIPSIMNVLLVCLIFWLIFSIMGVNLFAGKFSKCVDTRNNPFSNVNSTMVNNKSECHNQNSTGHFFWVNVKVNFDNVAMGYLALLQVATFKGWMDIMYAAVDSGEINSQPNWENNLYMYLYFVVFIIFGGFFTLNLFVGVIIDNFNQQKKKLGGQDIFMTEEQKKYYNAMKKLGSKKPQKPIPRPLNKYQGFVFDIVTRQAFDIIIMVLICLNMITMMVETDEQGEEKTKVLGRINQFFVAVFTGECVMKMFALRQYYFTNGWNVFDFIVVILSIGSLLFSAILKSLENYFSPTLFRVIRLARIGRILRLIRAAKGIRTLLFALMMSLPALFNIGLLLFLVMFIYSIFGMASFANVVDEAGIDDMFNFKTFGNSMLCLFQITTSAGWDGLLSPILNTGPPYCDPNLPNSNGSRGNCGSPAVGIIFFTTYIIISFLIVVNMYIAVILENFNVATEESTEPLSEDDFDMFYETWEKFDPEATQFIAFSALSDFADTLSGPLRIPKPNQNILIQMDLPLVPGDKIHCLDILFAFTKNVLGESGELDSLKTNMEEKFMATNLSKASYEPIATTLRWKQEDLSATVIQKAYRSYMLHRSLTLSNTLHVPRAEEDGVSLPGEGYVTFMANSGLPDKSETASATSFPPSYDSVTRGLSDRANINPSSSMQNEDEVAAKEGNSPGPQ
How it was run: (§1)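 Whole-cell voltage clamp of TTX-resistant currents in dissociated rat DRG neurons. Pipette (mM): CsF 135, NaCl 5, CsCl 10, EGTA 5, HEPES 10, pH 7.2. Bath (mM): NaCl 22, choline Cl 110, CaCl2 1.8, MgCl2 0.8, HEPES 10, glucose 5, pH 7.4. Inactivated-state protocol with pre-pulse at V1/2 (−40 mV). Mean ± SEM of two to six determinations.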

[2] = target: T1, Sodium channel protein type 10 subunit alpha (Homo sapiens, UniProt Q9Y5Y9); experiment: Inhibition of human recombinant Nav1.8 channel expressed in HEK293 cells at 0.3 uM by whole cell voltage clamp technique; type: cell-based
How it was run: (§2)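 HEK293 cells stably expressing recombinant human sodium channels, grown in high-glucose DMEM, 10% FBS, 2 mM sodium pyruvate, G418. Whole-cell voltage clamp; pipettes 0.8–2.5 MΩ; internal (mM) 135 CsF, 10 CsCl, 5 EGTA, 5 NaCl, 10 HEPES, pH 7.3 with CsOH. Holding pre-pulse set at midpoint of steady-state inactivation for each subtype.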

[3] = target: Sodium channel protein type 10 subunit alpha (Mus musculus, UniProt Q6QIY3); experiment: Inhibition of mouse recombinant Nav1.8 channel expressed in HEK293 cells by isotopic efflux assay; type: cell-based
Chain of Sodium channel protein type 10 subunit alpha (Mus musculus, UniProt Q6QIY3) (Q6QIY3 whole entry): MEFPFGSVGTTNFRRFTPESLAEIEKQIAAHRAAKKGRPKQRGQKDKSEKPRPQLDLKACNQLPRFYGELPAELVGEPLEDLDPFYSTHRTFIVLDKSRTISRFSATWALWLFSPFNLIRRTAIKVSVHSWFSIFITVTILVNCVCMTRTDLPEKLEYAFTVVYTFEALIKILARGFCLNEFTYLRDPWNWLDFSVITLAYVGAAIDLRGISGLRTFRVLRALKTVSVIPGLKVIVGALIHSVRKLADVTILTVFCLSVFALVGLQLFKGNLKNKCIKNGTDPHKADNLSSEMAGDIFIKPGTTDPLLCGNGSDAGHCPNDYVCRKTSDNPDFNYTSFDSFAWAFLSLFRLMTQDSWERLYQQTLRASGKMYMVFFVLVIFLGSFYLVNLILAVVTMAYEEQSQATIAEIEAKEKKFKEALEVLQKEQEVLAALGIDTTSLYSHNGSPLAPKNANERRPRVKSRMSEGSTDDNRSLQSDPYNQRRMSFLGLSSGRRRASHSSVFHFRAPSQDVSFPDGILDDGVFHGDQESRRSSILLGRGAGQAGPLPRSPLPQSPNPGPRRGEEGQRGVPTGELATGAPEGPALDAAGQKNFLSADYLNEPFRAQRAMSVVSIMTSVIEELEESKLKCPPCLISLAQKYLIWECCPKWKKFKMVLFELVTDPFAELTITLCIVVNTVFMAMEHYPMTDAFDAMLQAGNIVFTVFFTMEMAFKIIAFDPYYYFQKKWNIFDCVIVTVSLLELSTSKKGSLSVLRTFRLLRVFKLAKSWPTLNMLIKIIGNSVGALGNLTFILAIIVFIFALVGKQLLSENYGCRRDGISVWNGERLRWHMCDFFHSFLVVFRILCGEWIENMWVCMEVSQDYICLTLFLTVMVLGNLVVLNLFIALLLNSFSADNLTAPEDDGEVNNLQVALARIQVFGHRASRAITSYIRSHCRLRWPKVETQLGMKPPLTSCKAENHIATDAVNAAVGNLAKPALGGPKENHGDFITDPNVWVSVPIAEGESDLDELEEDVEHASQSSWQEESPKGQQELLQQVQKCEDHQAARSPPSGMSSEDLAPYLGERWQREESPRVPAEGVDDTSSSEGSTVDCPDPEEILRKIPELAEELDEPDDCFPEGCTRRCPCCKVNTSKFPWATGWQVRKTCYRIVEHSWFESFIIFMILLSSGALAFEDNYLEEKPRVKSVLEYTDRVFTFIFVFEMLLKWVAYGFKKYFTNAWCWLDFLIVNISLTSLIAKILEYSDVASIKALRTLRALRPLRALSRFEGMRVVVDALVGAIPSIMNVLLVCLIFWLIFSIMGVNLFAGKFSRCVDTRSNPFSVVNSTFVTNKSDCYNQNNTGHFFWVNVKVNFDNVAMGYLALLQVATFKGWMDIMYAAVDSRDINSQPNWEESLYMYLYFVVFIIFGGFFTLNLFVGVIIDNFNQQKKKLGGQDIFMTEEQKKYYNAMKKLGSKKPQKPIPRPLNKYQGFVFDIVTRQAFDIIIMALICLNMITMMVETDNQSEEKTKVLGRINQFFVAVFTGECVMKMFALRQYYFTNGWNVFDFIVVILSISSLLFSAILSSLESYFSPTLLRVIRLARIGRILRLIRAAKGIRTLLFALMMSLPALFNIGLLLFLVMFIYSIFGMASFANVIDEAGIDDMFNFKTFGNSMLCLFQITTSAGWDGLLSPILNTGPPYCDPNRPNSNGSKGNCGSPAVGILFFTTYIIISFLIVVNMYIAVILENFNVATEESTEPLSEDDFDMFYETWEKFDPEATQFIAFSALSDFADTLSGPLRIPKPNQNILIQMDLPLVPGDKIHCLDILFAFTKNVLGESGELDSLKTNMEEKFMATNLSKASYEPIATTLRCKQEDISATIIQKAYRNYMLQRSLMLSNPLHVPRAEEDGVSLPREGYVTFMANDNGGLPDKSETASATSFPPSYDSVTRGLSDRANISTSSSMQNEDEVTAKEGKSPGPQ

[4] = target: T1, Sodium channel protein type 10 subunit alpha; experiment: Inhibition of human recombinant Nav1.8 channel expressed in HEK293 cells at 0.1 uM by whole cell voltage clamp technique; type: cell-based; how it was run: as §2
[5] = target: Sodium channel protein type 10 subunit alpha (Rattus norvegicus) (UniProt Q62968); experiment: Blockade of Nav1.8 channel in rat dorsal root ganglion neurons assessed as inhibition of TTX-R current at 0.1 uM by whole cell patch clamp technique; type: tissue-based; how it was run: as §1
[6] = target: T1, Sodium channel protein type 10 subunit alpha; experiment: Inhibition of human recombinant Nav1.8 channel expressed in HEK293 cells at 1 uM by whole cell voltage clamp technique; type: cell-based; how it was run: as §2
[7] = target: Sodium channel protein type 10 subunit alpha (Rattus norvegicus) (UniProt Q62968); experiment: Blockade of Nav1.8 channel in rat dorsal root ganglion neurons assessed as inhibition of TTX-R current at 0.3 uM by whole cell patch clamp technique; type: tissue-based; how it was run: as §1
[8] = target: T1, Sodium channel protein type 10 subunit alpha; experiment: Inhibition of human recombinant Nav1.8 channel expressed in HEK293 cells by whole cell voltage clamp technique; type: cell-based; how it was run: as §2
Rattus norvegicus [9] = experiment: Analgesic activity in ip dosed Sprague-Dawley rat by rotarod test
Rattus norvegicus [10] = experiment: Effect on locomotor activity in ip dosed Sprague-Dawley rat
Rattus norvegicus [11] = experiment: Analgesic activity in ip dosed Sprague-Dawley rat assessed as attenuation of mechanical allodynia in chung model of neuropathic pain
[12] = target: Sodium channel protein type 10 subunit alpha (Rattus norvegicus, UniProt Q62968); experiment: Blockade of Nav1.8 channel in rat dorsal root ganglion neurons assessed as inhibition of TTX-R current by whole cell patch clamp technique; type: tissue-based; how it was run: as §1
Chain of Sodium channel protein type 10 subunit alpha (Rattus norvegicus, UniProt Q62968) (Q62968 whole entry): as the sequence (Q62968 whole entry, looked up) above

[13] = target: Sodium channel protein type 2 subunit alpha (Homo sapiens, UniProt Q99250); experiment: Inhibition of human recombinant Nav1.2 channel expressed in HEK293 cells by whole cell voltage clamp technique; type: cell-based
How it was run: (§3)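 HEK293 cells stably expressing recombinant human sodium channels, grown in high-glucose DMEM, 10% FBS, 2 mM sodium pyruvate, G418. Holding pre-pulse set at midpoint of steady-state inactivation for each subtype.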

[14] = Ratio of drug level in brain to plasma in Sprague-Dawley rat; type: ADME; settings: Sprague-Dawley, brain and plasma
[15] = target: T2, 5-hydroxytryptamine receptor 1A (Homo sapiens) (UniProt P08908); experiment: Binding affinity to 5HT1A receptor at 10 uM
T2 sequence (whole entry): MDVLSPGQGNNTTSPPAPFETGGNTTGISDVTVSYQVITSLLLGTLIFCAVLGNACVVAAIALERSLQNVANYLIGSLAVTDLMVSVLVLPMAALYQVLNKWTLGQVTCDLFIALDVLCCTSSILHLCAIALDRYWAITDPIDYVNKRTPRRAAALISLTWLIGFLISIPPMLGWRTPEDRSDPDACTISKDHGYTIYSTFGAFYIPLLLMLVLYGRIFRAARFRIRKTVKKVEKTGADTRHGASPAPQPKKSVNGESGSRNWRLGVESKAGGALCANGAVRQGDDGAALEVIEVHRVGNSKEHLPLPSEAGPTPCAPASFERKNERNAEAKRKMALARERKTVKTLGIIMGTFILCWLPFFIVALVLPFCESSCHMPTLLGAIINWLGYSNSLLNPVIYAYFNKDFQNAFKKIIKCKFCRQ

[16] = Cmax in Sprague-Dawley rat at 10 mg/kg, po; type: ADME, organism-based; set-up: dose 10 mg/kg, route oral; settings: in vivo
How it was run: (§4)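 Rat pharmacokinetics after administration at 10 mg/kg in 10% DMSO/PEG400.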

Rattus norvegicus [17] = experiment: Effect on locomotor activity in po dosed Sprague-Dawley rat; type: functional
How it was run: (§5)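 Open-field locomotor activity recorded with photobeam activity monitors during the light cycle; groups of at least six rats, mean ± SEM.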

Rattus norvegicus [18] = experiment: Analgesic activity in po dosed Sprague-Dawley rat by rotarod test; type: functional
How it was run: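 Accelerating rotorod: after 30-min acclimation, rats placed on 9-cm rod ramping 0–20 rpm over 60 s; latency to fall recorded, maximum 60 s; three training sessions per rat. Groups of at least six rats; mean ± SEM.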

[19] = Volume of distribution at steady state in Sprague-Dawley rat at 10 mg/kg; type: ADME, organism-based; set-up: dose 10 mg/kg; settings: in vivo, read-out: Vdss; how it was run: as §4
[20] = target: Sodium channel protein type 5 subunit alpha (Homo sapiens, UniProt Q14524); experiment: Inhibition of human recombinant Nav1.5 channel expressed in HEK293 cells by whole cell voltage clamp technique; type: cell-based; how it was run: as §3
Rattus norvegicus [21] = experiment: Analgesic activity in po dosed Sprague-Dawley rat by edge test; type: functional
How it was run: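 Balance test: rats placed on 0.5-cm-thick edges of a 40 × 40 × 36 cm plexiglass box, must pull up onto the edge and avoid falling; cut-off 2 min. Groups of at least six rats.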

[22] = Oral bioavailability in Sprague-Dawley rat at 10 mg/kg; type: ADME, organism-based; settings: in vivo; how it was run: as §4
[23] = Plasma clearance in Sprague-Dawley rat at 10 mg/kg; type: ADME, organism-based; set-up: dose 10 mg/kg; how it was run: as §4
Rattus norvegicus [24] = experiment: Analgesic activity in po dosed Sprague-Dawley rat assessed as attenuation of mechanical allodynia in chung model of neuropathic pain; type: functional
[25] = target: 5-hydroxytryptamine receptor 1B (Homo sapiens) (UniProt P28222); experiment: Binding affinity to 5HT1B receptor at 10 uM
Chain of 5-hydroxytryptamine receptor 1B (Homo sapiens) (P28222 whole entry): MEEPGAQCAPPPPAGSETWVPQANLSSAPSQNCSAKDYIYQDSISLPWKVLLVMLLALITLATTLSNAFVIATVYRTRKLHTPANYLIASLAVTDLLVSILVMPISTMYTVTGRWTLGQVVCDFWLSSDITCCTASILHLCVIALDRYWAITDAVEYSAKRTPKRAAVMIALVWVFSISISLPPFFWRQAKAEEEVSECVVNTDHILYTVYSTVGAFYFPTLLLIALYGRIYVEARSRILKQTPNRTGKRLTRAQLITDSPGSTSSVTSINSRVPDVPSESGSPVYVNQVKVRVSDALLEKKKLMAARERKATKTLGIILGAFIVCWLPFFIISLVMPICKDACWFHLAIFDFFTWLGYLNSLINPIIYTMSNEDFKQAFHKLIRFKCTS

[26] = target: Sodium channel protein type 10 subunit alpha (Rattus norvegicus) (UniProt Q62968); experiment: Blockade of Nav1.8 channel in rat dorsal root ganglion neurons assessed as inhibition of TTX-R current at 0.03 uM by whole cell patch clamp technique; type: tissue-based
How it was run: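 Dissociated rat DRG neurons; TTx-r currents recorded by whole-cell voltage clamp. Holding pre-pulse was set at the steady-state inactivation midpoint (V1/2 = −40 mV), giving an inactivated-state protocol. Pipette solution (mM): CsF 135, NaCl 5, CsCl 10, EGTA 5, HEPES 10, pH 7.2. Bath solution (mM): NaCl 22, choline Cl 110, CaCl2 1.8, MgCl2 0.8, HEPES 10, glucose 5, pH 7.4. Percent inhibition is the mean of 2–6 determinations ± SEM.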

Rattus norvegicus [27] = experiment: Effect on locomotor activity in Sprague-Dawley rat at 230 umol/kg; type: functional; how it was run: as §5
Rattus norvegicus [28] = experiment: Cardiovascular effect in iv dosed Sprague-Dawley rat assessed as decrease in heart rate; type: functional; set-up: scale not given: the % may be the effect or the level left
How it was run: (§6)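 Anesthetized rats: after a 30-min control period, blocker or vehicle (PEG-400) infused intravenously as five successive 30-min infusions at 1×, 3×, 10×, 30× and 100× of calculated therapeutic dose; blood sample and hematocrit taken after infusion; mean arterial pressure and heart rate monitored.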

Rattus norvegicus [29] = experiment: Cardiovascular effect in iv dosed Sprague-Dawley rat assessed as decrease in mean arterial blood pressure; type: functional, Artery; set-up: scale not given: the % may be the effect or the level left; how it was run: as §6
[30] = target: T1, Sodium channel protein type 10 subunit alpha; experiment: Inhibition of human recombinant Nav1.8 channel expressed in HEK293 cells at 0.03 uM by whole cell voltage clamp technique; type: cell-based; how it was run: as §2

IC50 [3]: 14 µM
SMILES: O=C(c1ccc(-c2ccc(Cl)cc2)o1)N1CCN(c2cccc(C(F)(F)F)c2)CC1

inhibition [4]: 39%
inhibition [6]: 93%
inhibition [1]: 56%
SMILES: O=C(c1ccc(-c2ccc(Oc3ccccc3)cc2)o1)N1CCNCC1

inhibition [7]: 65%
IC50 [3]: 2.4 µM
SMILES: CN(C)CC(C)(C)CNC(=O)c1ccc(-c2ccc(Cl)cc2)o1

Activity [15]: 60%
IC50 [8]: 0.28 µM
Cmax [16]: 0.13 µg/mL
Vd [19]: 24 L/kg
inhibition [7]: 41%
IC50 [3]: 2.9 µM
IC50 [12]: 0.43 µM
IC50 [13]: 1.1 µM
bioavailability [22]: 42%
clearance [23]: 21 L/h/kg
Activity [25]: 86%
Kp [14]: 9
inhibition [2]: 55%
SMILES: O=C(c1ccc(-c2ccc(Cl)cc2)o1)N1CCNCC1
ED50 (Rattus norvegicus [17]): > 300 µmol/kg
ED50 (Rattus norvegicus [18]): > 300 µmol/kg
IC50 [20]: 4.6 µM
ED50 (Rattus norvegicus [21]): > 300 µmol/kg
ED50 (Rattus norvegicus [24]): 24 µmol/kg

The remaining lines, values behind:

SMILES: CN1CCN(C(=O)c2ccc(-c3ccc(C(C)(C)C)cc3)o2)CC1
inhibition [1]: 55%
inhibition [2]: 32%

SMILES: O=C(c1ccc(-c2ccc(OC(F)(F)F)cc2)o1)N1CCN(C2CCCCC2)CC1
inhibition [4]: 42%
inhibition [2]: 89%

SMILES: CN1CCN(C(=O)c2ccc(-c3ccc(Oc4ccccc4)cc3)o2)CC1
inhibition [4]: 35%
inhibition [5]: 55%
inhibition [1]: 90%
inhibition [2]: 87%

SMILES: Cc1cccc(C)c1OCC(C)N (stereo unspecified) [MEXILETINE]
IC50 [8]: 56 µM
ED50 (Rattus norvegicus [9]): > 140 µmol/kg
ED50 (Rattus norvegicus [10]): 45 µmol/kg
ED50 (Rattus norvegicus [11]): 102 µmol/kg
IC50 [12]: 31 µM
IC50 [13]: 2.9 µM
Kp [14]: 1.4

SMILES: O=C(NCCN1CCCCC1)c1ccc(-c2ccc(Cl)cc2)o1
inhibition [4]: 29%
inhibition [7]: 59%
IC50 [3]: 0.9 µM

SMILES: O=C(c1ccc(-c2ccc(Cl)cc2)o1)N1CCN(C2CCCCC2)CC1
IC50 [8]: 0.3 µM
Cmax [16]: 0.47 µg/mL
ED50 (Rattus norvegicus [17]): > 300 µmol/kg
ED50 (Rattus norvegicus [18]): > 300 µmol/kg
Vd [19]: 7.8 L/kg
inhibition [7]: 50%
IC50 [3]: 1 µM
IC50 [12]: 0.39 µM
IC50 [20]: 2.3 µM
IC50 [13]: 0.35 µM
ED50 (Rattus norvegicus [21]): > 300 µmol/kg
bioavailability [22]: 48%
clearance [23]: 2.7 L/h/kg
ED50 (Rattus norvegicus [24]): 37 µmol/kg
Kp [14]: 9
inhibition [2]: 58%

SMILES: CC(C)(C)c1ccc(-c2ccc(C(=O)N3CCN(C4CCCCC4)CC3)o2)cc1
IC50 [8]: 0.03 µM
inhibition [4]: 81%
Cmax [16]: 0.57 µg/mL
ED50 (Rattus norvegicus [18]): > 300 µmol/kg
Vd [19]: 13.4 L/kg
inhibition [26]: 20%
inhibition [5]: 58%
IC50 [12]: 0.09 µM
IC50 [20]: 0.1 µM
ED50 (Rattus norvegicus [21]): > 300 µmol/kg
bioavailability [22]: 7%
clearance [23]: 7.6 L/h/kg
ED50 (Rattus norvegicus [24]): 4.7 µmol/kg
Activity (Rattus norvegicus [27]): 38%
Kp [14]: 8
Activity (Rattus norvegicus [28]): 27%
Activity (Rattus norvegicus [29]): 11%
inhibition [30]: 57%
